Here are results for one compound from ChEMBL document CHEMBL5331127, “Discovery of ARD-2051 as a Potent and Orally Efficacious Proteolysis Targeting Chimera (PROTAC) Degrader of Androgen Receptor for the Treatment of Advanced Prostate Cancer” (J Med Chem, 2023).

Structures are written as SMILES. Activity calls are given as the source filed them. The rule behind the calls is not given here.

Data set [1] is described as follows: Drug concentration in ICR mouse plasma at 10 mg/kg, po measured after 6 hrs. The format is ADME, organism-based. In a few lines:
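Mice given a single 10 mg/kg dose by oral gavage, 3 mice per time point. Plasma drug levels measured at 1, 3, 6 and 24 h; mean ± SD reported.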

Data set [2] in a line: Cmax in Beagle dog at 3 mg/kg, po measured up to 24 hrs by LC-MS/MS analysis. Particulars: in vivo. Details: time < 24 hrs, dose 3 mg/kg, route po. In kind it is ADME, organism-based, Canis lupus familiaris. Put shortly:
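Male Beagle dogs dosed orally at 3 mg/kg in 90% PEG400 + 10% Cremophor.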

The target of another data set is T1, Androgen receptor (Homo sapiens, UniProt P10275).
T1 sequence (P10275 whole entry): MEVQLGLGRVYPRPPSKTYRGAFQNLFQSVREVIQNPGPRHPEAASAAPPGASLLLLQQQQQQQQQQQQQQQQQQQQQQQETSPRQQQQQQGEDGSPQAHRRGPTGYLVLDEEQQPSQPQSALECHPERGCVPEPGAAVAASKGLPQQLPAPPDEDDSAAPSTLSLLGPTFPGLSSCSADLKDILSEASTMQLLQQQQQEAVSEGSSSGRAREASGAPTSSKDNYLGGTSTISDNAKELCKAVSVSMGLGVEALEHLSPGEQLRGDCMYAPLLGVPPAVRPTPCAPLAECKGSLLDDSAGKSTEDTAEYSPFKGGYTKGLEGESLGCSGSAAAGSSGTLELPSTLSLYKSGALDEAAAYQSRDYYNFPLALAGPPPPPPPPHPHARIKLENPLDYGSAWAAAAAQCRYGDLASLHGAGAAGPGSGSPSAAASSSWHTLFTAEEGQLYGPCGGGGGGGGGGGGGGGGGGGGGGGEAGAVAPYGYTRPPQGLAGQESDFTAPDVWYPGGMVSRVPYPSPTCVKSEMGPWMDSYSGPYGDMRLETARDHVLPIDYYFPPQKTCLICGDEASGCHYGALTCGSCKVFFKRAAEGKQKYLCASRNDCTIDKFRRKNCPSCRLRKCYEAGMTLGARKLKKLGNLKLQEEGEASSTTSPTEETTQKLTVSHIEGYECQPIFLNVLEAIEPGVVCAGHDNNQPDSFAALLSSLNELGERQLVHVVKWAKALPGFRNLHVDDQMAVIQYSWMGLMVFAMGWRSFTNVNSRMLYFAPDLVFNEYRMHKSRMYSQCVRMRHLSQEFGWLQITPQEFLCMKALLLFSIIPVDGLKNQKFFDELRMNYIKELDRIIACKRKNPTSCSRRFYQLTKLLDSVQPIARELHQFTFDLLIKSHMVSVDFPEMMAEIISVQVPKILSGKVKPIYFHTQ
As to the kind of experiment: Induction of androgen receptor degradation in human VCaP cells incubated for 24 hrs by Western blot analysis. In kind it is cell-based. For orientation: A western blot detects proteins with antibodies after separation by electrophoresis.

The nature of data set [3]: Metabolic stability in human liver microsomes assessed as half life at 1 uM measured upto 45 mins in presence of NADPH by LC-MS/MS analysis. The format is ADME, Microsome. Particulars: 0.75 h. In a few lines:
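Pooled liver microsomes from each species: 1 μM compound with 0.5 mg/mL microsomes and 1.7 mM NADPH in 0.1 M K-phosphate, pH 7.4, 5 mM MgCl2, 37 °C. Sampled at 0, 5, 10, 15, 30 and 45 min with cold ACN quench. No-NADPH incubation as negative control; ketanserin as positive control. LC-MS/MS; half-life from ln(remaining) versus time.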
For orientation: Microsomes from liver hold many membrane-bound enzymes, among them those of drug oxidation.

Another data set has as its target T2, Cytochrome P450 1A2 (Homo sapiens, UniProt P05177).
T2 sequence (P05177 whole entry): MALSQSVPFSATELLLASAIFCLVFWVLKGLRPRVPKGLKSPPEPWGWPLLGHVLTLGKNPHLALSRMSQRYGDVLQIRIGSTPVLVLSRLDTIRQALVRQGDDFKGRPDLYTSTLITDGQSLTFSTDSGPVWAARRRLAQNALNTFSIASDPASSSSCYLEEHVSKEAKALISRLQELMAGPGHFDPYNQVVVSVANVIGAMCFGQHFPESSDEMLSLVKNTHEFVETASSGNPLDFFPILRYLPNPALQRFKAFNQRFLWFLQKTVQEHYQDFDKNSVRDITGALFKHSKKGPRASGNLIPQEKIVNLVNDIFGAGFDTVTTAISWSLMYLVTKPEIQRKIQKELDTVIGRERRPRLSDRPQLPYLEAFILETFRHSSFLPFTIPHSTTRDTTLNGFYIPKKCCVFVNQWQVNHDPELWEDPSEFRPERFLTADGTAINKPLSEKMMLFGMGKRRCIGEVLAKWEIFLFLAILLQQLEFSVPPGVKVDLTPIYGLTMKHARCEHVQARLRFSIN
Put plainly: Inhibition of CYP1A2 in human liver microsomes preincubated for 5 mins followed by NADPH addition and measured after 10 mins by LC/MS analysis. The format is ADME, Microsome. In a few lines:
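Human liver microsomes (0.2 mg/mL stock) in 0.1 M potassium phosphate pH 7.4, prewarmed 5 min at 37 °C with test compound. Phenacetin as substrate; reaction started with NADPH (8 mM stock) and run 10 min, in duplicate. α-Naphthoflavone as reference inhibitor; LC/MS read-out.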

The test system of another data set is VCaP. Put plainly: Downregulation of KLK3 gene expression in human VCaP cells incubated for 24 hrs by qRT-PCR analysis. The format is functional, cell-based. Conditions: dose 0.03-30 nM. In a few lines: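 LNCaP cells (RPMI 1640) or VCaP cells (DMEM Glutamax), both with 10% FBS, treated for 24 h. KLK3 mRNA measured by qRT-PCR and calculated by the comparative CT method against GAPDH and vehicle.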
On the technique in general: In qPCR the cycle at which signal appears reflects the starting amount.

The target of the next data set is T3, Cytochrome P450 2C8 (Homo sapiens, UniProt P10632).
T3 sequence (P10632 whole entry): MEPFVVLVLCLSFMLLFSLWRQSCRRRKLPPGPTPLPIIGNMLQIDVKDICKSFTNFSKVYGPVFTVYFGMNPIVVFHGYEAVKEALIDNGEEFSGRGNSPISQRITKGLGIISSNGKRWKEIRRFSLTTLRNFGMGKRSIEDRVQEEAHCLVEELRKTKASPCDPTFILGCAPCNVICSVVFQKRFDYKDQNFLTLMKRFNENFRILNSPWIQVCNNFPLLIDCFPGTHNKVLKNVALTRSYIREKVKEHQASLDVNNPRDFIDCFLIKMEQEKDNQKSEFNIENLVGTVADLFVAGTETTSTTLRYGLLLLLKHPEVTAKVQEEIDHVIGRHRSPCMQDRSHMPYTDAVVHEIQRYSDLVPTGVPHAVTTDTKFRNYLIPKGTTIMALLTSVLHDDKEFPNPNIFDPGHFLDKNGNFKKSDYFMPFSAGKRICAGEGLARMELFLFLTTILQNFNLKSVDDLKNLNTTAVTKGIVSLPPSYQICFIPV
Put plainly: Inhibition of CYP2C8 in human liver microsomes preincubated for 5 mins followed by NADPH addition and measured after 20 mins by LC/MS analysis. In kind it is ADME, Microsome.

For the next data set, the system named is LNCaP. Put plainly: Induction of androgen receptor degradation in human LNCaP cells at 100 nM pretreated with thalidomide for 2 hrs followed by compound addition and 3 hrs by Western blot analysis. In kind it is functional, cell-based. Conditions: time 5.0 hrs. In a few lines:
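LNCaP or VCaP cells pretreated 2 h with DMSO, ARi-12 (10 μM), thalidomide (10 μM), MG-132 (3 μM) or MLN4924 (0.5 μM), then given degrader at 100 nM for 3 h. AR measured by Western blot with GAPDH as loading control.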

For the compound `C[C@H]1CC2(CCN(c3ccc(C(=O)N4CCN(C5CN(c6ccc7c(c6)C(=O)N(C6CCC(=O)NC6=O)C7=O)C5)CC4)cc3)CC2)CN1c1ccc(C#N)c(Cl)c1` (stereo partly drawn), the concentration at 6 h in data set [1] amounted to 369 ng/mL. The maximum concentration (Cmax) in data set [2] was 294 ng/mL. On Androgen receptor, this compound showed an EC50 of 0.0006 µM. Moreover, the t1/2 in data set [3] is more than 1 h. In addition, the IC50 against Cytochrome P450 1A2 and against Cytochrome P450 2C8 was more than 10 µM throughout. Besides, the Activity entry in the data set with VCaP is “Dose-Dependent Effect”. In addition, the result with LNCaP was inactive.

In general, Cmax refers to the peak of the concentration-time curve. By EC50 is commonly meant the midpoint of the concentration-response curve. Low readings indicate greater potency, high ones weaker potency. Usually IC50 stands for the midpoint of a concentration-inhibition curve.
